From article PMC5522708 (Archives of biochemistry and biophysics, 2016)
Blank lines part the entries; values can stand above or below the compound they belong to.

Columns and labels:
HsRen (human renalase) = details: cited from earlier work; for binding constants of the products: earlier work, no reference given
[1] = tested on: E.coli malate dehydrogenase; details: competitive; cited from earlier work
[2] = target: specific enzymes that have β-NADH as substrate; details: competitive; cited from earlier work
renalase = assay: HPLC substrate analysis of reduced NR and NMN isomers with renalase; type: biochemical; details: ~12.5 µM renalase, 10 min, HPLC of borohydride-reduced mixtures, pH 7.5
Outline: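 Each mixture was split: one half received renalase, the other served as the no-enzyme and stability control. After 10 min, enzyme was removed by 10 kDa ultrafiltration. Filtrates ran on isocratic C18 HPLC (same buffer) with detection at 260/370 nm, corrected for dilution.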

human renalase = human renalase (Homo sapiens, UniProt Q5VYX0); type: biochemical, H. sapiens; details: for inhibition of 6DHNAD oxidation (reductive half reaction): 173 µM 6DHNAD, anaerobic
[3] = target: HsRen (renalase from H. sapiens) (Homo sapiens, UniProt Q5VYX0); assay: Reductive half-reaction of HsRen; type: biochemical; details: anaerobic, 25 °C; for increase in kred/Kd on addition of ADP: ADP 4–5 mM
Outline: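 Anaerobic stopped-flow was run at 25 °C in 20 mM HEPES, pH 7.5, with glucose/glucose oxidase O2 scavenging. HsRen was 6–11 µM post-mix, and flavin reduction was read at 458 nm. DHNR runs included 2 mM octyl-β-glucoside.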

Chain of HsRen (renalase from H. sapiens) (Q5VYX0 18-342): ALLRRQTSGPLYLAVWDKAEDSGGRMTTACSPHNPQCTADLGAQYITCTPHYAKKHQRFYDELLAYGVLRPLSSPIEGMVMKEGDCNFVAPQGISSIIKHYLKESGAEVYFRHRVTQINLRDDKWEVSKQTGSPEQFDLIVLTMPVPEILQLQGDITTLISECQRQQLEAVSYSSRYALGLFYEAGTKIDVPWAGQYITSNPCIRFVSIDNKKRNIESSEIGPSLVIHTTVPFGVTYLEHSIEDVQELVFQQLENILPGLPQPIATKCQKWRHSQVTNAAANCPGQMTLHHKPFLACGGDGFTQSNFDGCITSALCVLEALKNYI
Chain of human renalase (Q5VYX0 18-342): as above

SMILES: NC(=O)C1=CN([C@@H]2O[C@H](COP(=O)(O)OP(=O)(O)OC[C@H]3O[C@@H](n4cnc5c(N)ncnc54)[C@H](O)[C@@H]3O)[C@@H](O)[C@H]2O)CC=C1 [6DHNAD, 6-dihydronicotinamide adenine dinucleotide]
- Kd (HsRen (human renalase); read-out: measured dissociation constant for the substrate): 0.173 mM
- Ki [1]: 34 nM
- Ki values [2]: sub-micromolar range

- consumed by renalase (substrate) (renalase): consumed
SMILES: NC(=O)C1=CC=CN([C@@H]2O[C@H](COP(=O)(O)O)[C@@H](O)[C@H]2O)C1 [2DHNMN, 2-dihydronicotinamide mononucleotide]

SMILES: Nc1ncnc2c1ncn2[C@@H]1O[C@H](COP(=O)(O)OP(=O)(O)O)[C@@H](O)[C@H]1O [ADP, adenosine diphosphate]
- Kd (human renalase): 15 mM

SMILES: NC(=O)C1=CC=CN([C@@H]2O[C@H](CO)[C@@H](O)[C@H]2O)C1 [2DHNR]
- consumed by renalase (substrate) (renalase): consumed

SMILES: CNC(=O)c1cccnc1 [methyl nicotinamide]
- inhibition of 6DHNAD oxidation (reductive half reaction) (human renalase; HsRen): did not show measureable inhibition

- consumed by renalase (substrate) (renalase): consumed
- increase in kred/Kd on addition of ADP ([3]; pH 7.5): 7 fold
- increase in kred/Kd on addition of ADP ([3]; pH 7.5, listed as 6-dihydronicotinamide riboside): seven
SMILES: NC(=O)C1=CN([C@@H]2O[C@H](CO)[C@@H](O)[C@H]2O)CC=C1 [6DHNR, 6-dihydornicotinamide riboside]

- difference in the Kd for 4DHNMN compared to 4DHNR (human renalase; HsRen): six-fold
- inhibition of 6DHNAD oxidation (reductive half reaction) (human renalase; HsRen): inhibitory
SMILES: NC(=O)C1=CN([C@@H]2O[C@H](COP(=O)(O)O)[C@@H](O)[C@H]2O)C=CC1 [4DHNMN, 4-dihydronicotinamide mononucleotide]

SMILES: NC(=O)c1ccc[n+]([C@@H]2O[C@H](COP(=O)([O-])OP(=O)(O)OC[C@H]3O[C@@H](n4cnc5c(N)ncnc54)[C@H](OP(=O)(O)O)[C@@H]3O)[C@@H](O)[C@H]2O)c1 [β-NADP^+, oxidized nicotinamide adenine dinucleotide phosphate]
- binding constants of the products (HsRen (human renalase)): low millimolar

SMILES: NC(=O)c1cccnc1 [nicotinamide]
- IC50 (human renalase): > 68 mM
- inhibition of 6DHNAD oxidation (reductive half reaction) (human renalase; HsRen): did not show measureable inhibition

- consumed by renalase (substrate) (renalase): consumed
- effect of AMP counterpart ligand on kred/Kd ([3]; pH 7.5): no measurable difference
SMILES: NC(=O)C1=CN(C2OC(COP(=O)(O)O)C(O)C2O)CC=C1 (centres unmarked) [6DHNMN, 6-dihyronicotinamide mononucleotide]

- IC50 (human renalase): > 7.3 mM
- inhibition of 6DHNAD oxidation (reductive half reaction) (human renalase; HsRen): did not yield any substrate inhibition
SMILES: NC(=O)c1ccc[n+]([C@@H]2O[C@H](CO)[C@@H](O)[C@H]2O)c1 [NR^+, nicotinamide riboside]

- inhibition of 6DHNAD oxidation (reductive half reaction) (human renalase; HsRen): inhibitory
SMILES: NC(=O)C1=CN([C@@H]2O[C@H](CO)[C@@H](O)[C@H]2O)C=CC1 [4DHNR, 4-dihydronicotinamide riboside]

SMILES: Nc1ncnc2c1ncn2[C@@H]1O[C@H](COP(=O)(O)O)[C@@H](O)[C@H]1O [AMP, adenosine monophosphate]
- inhibition of 6DHNAD oxidation (reductive half reaction) (human renalase; HsRen): did not show measureable inhibition

SMILES: NC(=O)c1ccc[n+]([C@@H]2O[C@H](COP(=O)([O-])OP(=O)(O)OC[C@H]3O[C@@H](n4cnc5c(N)ncnc54)[C@H](O)[C@@H]3O)[C@@H](O)[C@H]2O)c1 [β-NAD^+, oxidized nicotinamide adenine dinucleotide]
- binding constants of the products (HsRen (human renalase)): low millimolar

SMILES: NC(=O)c1ccc[n+]([C@@H]2O[C@H](COP(=O)([O-])O)[C@@H](O)[C@H]2O)c1 [NMN^+, nicotinamide mononucleotide]
- inhibition of 6DHNAD oxidation (reductive half reaction) (human renalase; HsRen): did not yield any substrate inhibition
